Measurements published in ChEMBL document CHEMBL2417477, “Synthesis and antibacterial activity of doxycycline neoglycosides” (J Nat Prod, 2013).
Converted amounts (≈) assume the structure as drawn.

Columns and labels:
[1] = system: Escherichia coli; assay: Antibacterial activity against tetracycline-resistant Escherichia coli 1-849 assessed as growth inhibition; format: functional
[2] = Cytotoxicity against human IMR90 cells assessed as cell viability at 10 uM after 2 days by Alamar Blue assay relative to control; format: cell-based; conditions: IMR-90 cells, read-out: Activity
In short: (§1)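 Resazurin (AlamarBlue) read-out of residual metabolic activity. A549 grown in DMEM/F-12 Kaighn's and IMR 90 in MEM/EBSS, both with 10% heat-inactivated FBS, penicillin/streptomycin and 2 mM L-glutamine. Seeded at 2 × 10^3 cells/well, held 24 h at 37 °C in 5% CO2, then exposed to 10 μM final for 2 days. Controls: 1.5 mM H2O2 and 10 μg/ml actinomycin D.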

[3] = Cytotoxicity against human A549 cells assessed as cell viability at 10 uM after 2 days by Alamar Blue assay relative to control; format: cell-based; conditions: read-out: Activity; in short: as §1
[4] = system: Staphylococcus aureus; assay: Antibacterial activity against tetracycline-resistant Staphylococcus aureus R2507 assessed as growth inhibition; format: functional
[5] = system: Escherichia coli; assay: Antibacterial activity against tetracycline-sensitive Escherichia coli ATCC 25922 assessed as growth inhibition; format: functional
[6] = Stability of the compound in DMSO at -20 degC at 3 mM after 12 months by HPLC analysis; format: physicochemical; conditions: 8766 h, 3000 µM

CON(CC(=O)Nc1ccc2c(c1O)C(=O)C1=C(O)[C@]3(O)C(=O)C(C(N)=O)=C(O)[C@@H](N(C)C)[C@@H]3[C@@H](O)[C@@H]1[C@H]2C)[C@H]1CC[C@H](N(C)C)[C@@H](C)O1
MIC [1]: 32 µg/mL (≈ 46.5 µM) | viability at 48 h, 10 µM [2]: 101% | viability at 48 h, 10 µM [3]: 96.9% | MIC [4]: 16 µg/mL (≈ 23.3 µM) | MIC [5]: 4 µg/mL (≈ 5.82 µM)

CON(CC(=O)Nc1ccc2c(c1O)C(=O)C1=C(O)[C@]3(O)C(=O)C(C(N)=O)=C(O)[C@@H](N(C)C)[C@@H]3[C@@H](O)[C@@H]1[C@H]2C)[C@H]1O[C@H](CO)[C@@H](O)[C@H](O)[C@H]1N
Stability [6]: Stable | MIC [1]: 4 µg/mL (≈ 5.65 µM) | viability at 48 h, 10 µM [2]: 94.6% | viability at 48 h, 10 µM [3]: 99.1% | MIC [4]: 4 µg/mL (≈ 5.65 µM) | MIC [5]: 4 µg/mL (≈ 5.65 µM)

CON(CC(=O)Nc1ccc2c(c1O)C(=O)C1=C(O)[C@]3(O)C(=O)C(C(N)=O)=C(O)[C@@H](N(C)C)[C@@H]3[C@@H](O)[C@@H]1[C@H]2C)C1O[C@H](CO)[C@@H](O)[C@H](O)[C@@H]1N (mixture of isomers)
MIC [1]: 32 µg/mL | viability at 48 h, 10 µM [2]: 98.9% | viability at 48 h, 10 µM [3]: 97.1% | MIC [4]: 32 µg/mL | MIC [5]: 4 µg/mL

CON(CC(=O)Nc1ccc2c(c1O)C(=O)C1=C(O)[C@]3(O)C(=O)C(C(N)=O)=C(O)[C@@H](N(C)C)[C@@H]3[C@@H](O)[C@@H]1[C@H]2C)[C@@H]1O[C@H](CO)[C@@H](O)[C@H](O)[C@H]1N
MIC [1]: 32 µg/mL (≈ 45.2 µM) | viability at 48 h, 10 µM [2]: 102% | viability at 48 h, 10 µM [3]: 95.6% | MIC [4]: 32 µg/mL (≈ 45.2 µM) | MIC [5]: 8 µg/mL (≈ 11.3 µM)

CON(CC(=O)Nc1ccc2c(c1O)C(=O)C1=C(O)[C@]3(O)C(=O)C(C(N)=O)=C(O)[C@@H](N(C)C)[C@@H]3[C@@H](O)[C@@H]1[C@H]2C)[C@@H]1O[C@H](CO)[C@@H](O)[C@H](O)[C@H]1NC(=O)C(F)(F)F
MIC [1]: 32 µg/mL (≈ 39.8 µM) | viability at 48 h, 10 µM [2]: 109% | viability at 48 h, 10 µM [3]: 98.7% | MIC [4]: 16 µg/mL (≈ 19.9 µM) | MIC [5]: 4 µg/mL (≈ 4.98 µM)

CON(CC(=O)Nc1ccc2c(c1O)C(=O)C1=C(O)[C@]3(O)C(=O)C(C(N)=O)=C(O)[C@@H](N(C)C)[C@@H]3[C@@H](O)[C@@H]1[C@H]2C)C1OC[C@@H](O)[C@@H](O)[C@@H]1O (mixture of isomers)
MIC [1]: 64 µg/mL | viability at 48 h, 10 µM [2]: 102% | viability at 48 h, 10 µM [3]: 97.2% | MIC [4]: 32 µg/mL | MIC [5]: 8 µg/mL

C[C@H]1c2cccc(O)c2C(=O)C2=C(O)[C@]3(O)C(=O)C(C(N)=O)=C(O)[C@@H](N(C)C)[C@@H]3[C@@H](O)[C@@H]21.O [DOXYCYCLINE]
MIC [1]: 8 µg/mL | MIC [4]: 2 µg/mL | MIC [5]: 1 µg/mL

CON(CC(=O)Nc1ccc2c(c1O)C(=O)C1=C(O)[C@]3(O)C(=O)C(C(N)=O)=C(O)[C@@H](N(C)C)[C@@H]3[C@@H](O)[C@@H]1[C@H]2C)C1O[C@H](CO)[C@@H](O)[C@H](OC(C)C(=O)O)[C@H]1NC(C)=O (mixture of isomers)
MIC [1]: 32 µg/mL | viability at 48 h, 10 µM [2]: 104% | viability at 48 h, 10 µM [3]: 97.7% | MIC [4]: 16 µg/mL | MIC [5]: 8 µg/mL

C[C@H]1c2ccc(N)c(O)c2C(=O)C2=C(O)[C@]3(O)C(=O)C(C(N)=O)=C(O)[C@@H](N(C)C)[C@@H]3[C@@H](O)[C@@H]21
MIC [1]: 2 µg/mL (≈ 4.35 µM) | MIC [4]: 4 µg/mL (≈ 8.71 µM) | MIC [5]: 1 µg/mL (≈ 2.18 µM)

CON(CC(=O)Nc1ccc2c(c1O)C(=O)C1=C(O)[C@]3(O)C(=O)C(C(N)=O)=C(O)[C@@H](N(C)C)[C@@H]3[C@@H](O)[C@@H]1[C@H]2C)C1OC[C@H](O)[C@@H]1O (mixture of isomers)
MIC [1]: 64 µg/mL | viability at 48 h, 10 µM [2]: 99.3% | viability at 48 h, 10 µM [3]: 98.2% | MIC [4]: 32 µg/mL | MIC [5]: 4 µg/mL

C=CCOC(=O)N[C@H]1C(N(CC(=O)Nc2ccc3c(c2O)C(=O)C2=C(O)[C@]4(O)C(=O)C(C(N)=O)=C(O)[C@@H](N(C)C)[C@@H]4[C@@H](O)[C@@H]2[C@H]3C)OC)O[C@H](CO)[C@@H](O)[C@@H]1O (mixture of isomers)
MIC [1]: 16 µg/mL | viability at 48 h, 10 µM [2]: 97.6% | viability at 48 h, 10 µM [3]: 98.8% | MIC [4]: 8 µg/mL | MIC [5]: 8 µg/mL

CONCC(=O)Nc1ccc2c(c1O)C(=O)C1=C(O)[C@]3(O)C(=O)C(C(N)=O)=C(O)[C@@H](N(C)C)[C@@H]3[C@@H](O)[C@@H]1[C@H]2C
MIC [1]: 8 µg/mL (≈ 14.6 µM) | viability at 48 h, 10 µM [2]: 99.2% | viability at 48 h, 10 µM [3]: 95.9% | MIC [4]: 4 µg/mL (≈ 7.32 µM) | MIC [5]: 4 µg/mL (≈ 7.32 µM)
